Test results taken from ChEMBL document CHEMBL1132163 (Bioorg Med Chem Lett, 1999).

Experiments:
[1] = target: T1, Cyclin-dependent kinase 1 (Homo sapiens, UniProt P06493); assay: Inhibitory activity against cyclin-dependent kinase 1 (CDK1) was determined
[2] = target: T1, Cyclin-dependent kinase 1; assay: Inhibition of cyclin-dependent kinase 1 (CDK1) (Not active)
[3] = Inhibition of human bladder carcinoma T24 cell proliferation; type: functional, cell-based, T-24
Procedure, shortened: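 T24 cells seeded 1.5 x 10^3/well, attached overnight (16-18h), washed with serum-free medium, exposed to serial drug dilutions 4-5 days (≥2-3 control divisions); duplicates per concentration. Fixed 3.3% glutaraldehyde, methylene blue 0.05% stain, eluted 3% HCl, OD 665nm.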

[4] = target: cAMP-dependent protein kinase (PKA) (Homo sapiens, UniProt P22694+P17612+P22612); assay: Inhibition of Protein kinase A; type: protein assay
[5] = target: Protein kinase C alpha type (Homo sapiens, UniProt P17252); assay: Inhibition of Protein kinase C alpha
[6] = target: T2, Epidermal growth factor receptor (Homo sapiens, UniProt P00533); assay: Inhibit of epidermal growth factor receptor (EGFR)
T2 sequence (P00533 whole entry): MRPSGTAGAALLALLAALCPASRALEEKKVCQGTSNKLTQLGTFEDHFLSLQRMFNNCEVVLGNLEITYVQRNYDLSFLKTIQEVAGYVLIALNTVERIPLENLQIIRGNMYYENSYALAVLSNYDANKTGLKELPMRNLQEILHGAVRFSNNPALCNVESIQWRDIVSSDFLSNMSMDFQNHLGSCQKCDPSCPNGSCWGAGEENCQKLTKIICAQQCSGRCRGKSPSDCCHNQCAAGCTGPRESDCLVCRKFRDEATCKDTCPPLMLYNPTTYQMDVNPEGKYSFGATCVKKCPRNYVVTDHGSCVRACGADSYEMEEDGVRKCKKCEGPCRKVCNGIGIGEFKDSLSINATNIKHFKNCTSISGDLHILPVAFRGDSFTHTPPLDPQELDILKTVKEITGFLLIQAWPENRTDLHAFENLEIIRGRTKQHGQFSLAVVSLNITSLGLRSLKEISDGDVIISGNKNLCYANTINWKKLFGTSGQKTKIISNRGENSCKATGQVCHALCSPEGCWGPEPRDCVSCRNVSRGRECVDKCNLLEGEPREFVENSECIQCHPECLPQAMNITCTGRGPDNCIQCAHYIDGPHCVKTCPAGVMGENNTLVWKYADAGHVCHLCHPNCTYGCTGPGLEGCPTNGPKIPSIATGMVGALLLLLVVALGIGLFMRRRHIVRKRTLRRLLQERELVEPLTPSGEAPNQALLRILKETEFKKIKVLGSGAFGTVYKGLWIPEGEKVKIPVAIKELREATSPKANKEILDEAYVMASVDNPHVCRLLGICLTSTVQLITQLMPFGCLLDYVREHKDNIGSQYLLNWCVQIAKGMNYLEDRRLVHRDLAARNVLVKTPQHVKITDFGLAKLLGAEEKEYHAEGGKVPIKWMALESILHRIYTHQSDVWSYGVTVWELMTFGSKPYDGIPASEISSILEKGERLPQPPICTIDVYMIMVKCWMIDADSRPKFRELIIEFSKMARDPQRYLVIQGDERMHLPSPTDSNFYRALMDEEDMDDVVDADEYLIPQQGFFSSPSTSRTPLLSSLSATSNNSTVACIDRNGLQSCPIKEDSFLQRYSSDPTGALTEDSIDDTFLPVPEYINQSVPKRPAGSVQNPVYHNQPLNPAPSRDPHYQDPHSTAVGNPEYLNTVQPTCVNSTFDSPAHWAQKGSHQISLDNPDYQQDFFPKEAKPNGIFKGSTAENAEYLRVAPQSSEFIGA

[7] = target: T2, Epidermal growth factor receptor; assay: Inhibition of epidermal growth factor receptor (EGFR) (inactive)

T1 sequence (P06493 whole entry): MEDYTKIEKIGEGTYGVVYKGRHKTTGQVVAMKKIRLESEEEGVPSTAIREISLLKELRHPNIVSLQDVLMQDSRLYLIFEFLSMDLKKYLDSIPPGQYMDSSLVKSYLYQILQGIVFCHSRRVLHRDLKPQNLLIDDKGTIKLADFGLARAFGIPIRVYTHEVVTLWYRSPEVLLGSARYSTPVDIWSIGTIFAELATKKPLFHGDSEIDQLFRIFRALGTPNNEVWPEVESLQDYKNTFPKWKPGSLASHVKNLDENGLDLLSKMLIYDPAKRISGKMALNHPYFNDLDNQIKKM

Row | IC50 [1] [nM] | Structure (SMILES) | further results
1 | 310 | CCn1cnc2c(Nc3cccc(C(F)(F)F)c3)nc(N[C@@H]3CCCC[C@@H]3N)nc21 | –
2 | – | CCn1cnc2c(Nc3cccc(C(F)(F)F)c3)nc(NCCO)nc21 | IC50 [2]: Not Active
3 | 700 | CCn1cnc2c(Nc3cccc(C(F)(F)F)c3)nc(NCCN)nc21 | –
4 | 85 | CCn1cnc2c(Nc3cccc(C#N)c3)nc(N[C@H]3CC[C@H](N)CC3)nc21 | –
5 | 41 | CCn1cnc2c(Nc3cccc(Cl)c3)nc(N3CCC[C@@H]3CN)nc21 | IC50 ([3]; Homo sapiens, T-24): 2350 nM
6 | 340 | CCn1cnc2c(Nc3cccc(OC)c3)nc(N[C@H]3CC[C@@H](N)CC3)nc21 | –
7 | 100 | CCn1cnc2c(Nc3ccc(F)cc3)nc(N[C@H]3CC[C@@H](N)CC3)nc21 | –
8 | – | CCn1cnc2c(Nc3cccc(C#N)c3)nc(NCCO)nc21 | IC50 [2]: Not Active
9 | 1000 | CCn1cnc2c(Nc3cccc(OC)c3)nc(NCCO)nc21 | –
10 | 32 | CCn1cnc2c(Nc3cccc(F)c3)nc(N[C@H]3CC[C@H](O)CC3)nc21 | –
11 | 250 | CCn1cnc2c(Nc3cccc(F)c3)nc(N[C@@H]3CCCC[C@@H]3N)nc21 | –
12 | 600 | CCn1cnc2c(Nc3cccc(F)c3)nc(NCCN)nc21 [listing 1 of 2 here] | IC50 ([3]; Homo sapiens, T-24): 6500 nM
13 | 350 | CCn1cnc2c(Nc3cccc(C#N)c3)nc(N[C@@H]3CCCC[C@@H]3N)nc21 | –
14 | 120 | CCn1cnc2c(Nc3cccc(Cl)c3)nc(N[C@H]3CCC[C@@H](N)C3)nc21 | IC50 [4]: 150000 nM; IC50 [5]: 6000 nM; IC50 ([3]; Homo sapiens, T-24): 1500 nM
15 | – | CCn1cnc2c(Nc3cccc(Cl)c3)nc(N[C@H]3CC[C@@H](O)CC3)nc21 | IC50 ([3]; Homo sapiens, T-24): 830 nM
16 | 28 | CCn1cnc2c(Nc3cccc(C(F)(F)F)c3)nc(N[C@H]3CC[C@H](O)CC3)nc21 | –
17 | 28 | CCn1cnc2c(Nc3cccc(C#N)c3)nc(N[C@H]3CC[C@H](O)CC3)nc21 | –
18 | 31 | CCn1cnc2c(Nc3ccc(F)cc3)nc(N[C@H]3CC[C@H](N)CC3)nc21 | –
19 | 150 | CCn1cnc2c(Nc3cccc(F)c3)nc(N[C@H]3CC[C@H](N)CC3)nc21 | –
20 | 230 | CCn1cnc2c(Nc3cccc(OC)c3)nc(N[C@@H]3CCCC[C@@H]3N)nc21 | –
21 | 440 | CCn1cnc2c(Nc3cccc(F)c3)nc(NCCO)nc21 | –
22 | 350 | CCn1cnc2c(Nc3cccc(C#N)c3)nc(N[C@H]3CC[C@@H](N)CC3)nc21 | –
23 | 39 | CCn1cnc2c(Nc3cccc(Cl)c3)nc(N[C@H]3CC[C@@H](N)CC3)nc21 (stereo in doubt; 15) | IC50 ([3]; Homo sapiens, T-24): 540 nM

Row | IC50 [1] [nM] | Structure (SMILES) | further results
24 | 550 | CCn1cnc2c(Nc3ccc(OC)cc3)nc(NCCN)nc21 | –
25 | 30 | CCn1cnc2c(Nc3cccc(Cl)c3)nc(N[C@H]3CC[C@H](O)CC3)nc21 | –
26 | 140 | CCn1cnc2c(Nc3cccc(Cl)c3)nc(N[C@H]3CC[C@@H](N)CC3)nc21 (stereo in doubt) | –
27 | 39 | CCn1cnc2c(Nc3cccc(Cl)c3)nc(N3CCCCC3CO)nc21 (stereo not drawn) | IC50 ([3]; Homo sapiens, T-24): 3650 nM
28 | 150 | CCn1cnc2c(Nc3ccc(F)cc3)nc(N[C@@H]3CCCC[C@@H]3N)nc21 | –
29 | 140 | CCn1cnc2c(Nc3cccc(C(F)(F)F)c3)nc(N[C@H]3CC[C@H](N)CC3)nc21 | –
30 | 80 | CCn1cnc2c(Nc3cccc(Cl)c3)nc(NCCN)nc21 | IC50 [4]: 180000 nM; IC50 [5]: 31500 nM; IC50 ([3]; Homo sapiens, T-24): 3160 nM; IC50 [6]: > 100000 nM
31 | 350 | CCn1cnc2c(Nc3cccc(F)c3)nc(N[C@H]3CC[C@@H](N)CC3)nc21 | –
32 | 560 | CCn1cnc2c(Nc3cccc(C#N)c3)nc(NCCN)nc21.Cl | IC50 [4]: > 500000 nM; IC50 [5]: 78000 nM; IC50 ([3]; Homo sapiens, T-24): 5240 nM; IC50 [6]: > 10000 nM
33 | 290 | CCn1cnc2c(Nc3cccc(C(F)(F)F)c3)nc(N[C@H]3CC[C@@H](N)CC3)nc21 | –
34 | 90 | CCn1cnc2c(Nc3cccc(OC)c3)nc(N[C@H]3CC[C@H](O)CC3)nc21 | –
35 | 560 | CCn1cnc2c(Nc3cccc(C#N)c3)nc(NCCN)nc21 | –
36 | 700 | CCn1cnc2c(Nc3cccc(C(F)(F)F)c3)nc(NCCN)nc21.Cl | IC50 [4]: 500000 nM; IC50 [5]: 50000 nM; IC50 ([3]; Homo sapiens, T-24): 6080 nM; IC50 [6]: > 10000 nM
37 | 160 | CCn1cnc2c(Nc3cccc(OC)c3)nc(N[C@H]3CC[C@H](N)CC3)nc21 | –
38 | 80 | CCn1cnc2c(Nc3cccc(Cl)c3)nc(N3CCC[C@@H]3CO)nc21 | IC50 [7]: Not Active; IC50 [4]: > 500000 nM; IC50 [5]: 38500 nM; IC50 ([3]; Homo sapiens, T-24): 6710 nM
39 | 450 | CCn1cnc2c(Nc3ccc(F)cc3)nc(NCCN)nc21 [listing 1 of 2 here] | –
40 | 450 | CCn1cnc2c(Nc3ccc(F)cc3)nc(NCCN)nc21 [listing 2 of 2 here] | IC50 ([3]; Homo sapiens, T-24): 8300 nM
41 | 40 | CCn1cnc2c(Nc3ccc(F)cc3)nc(N[C@H]3CC[C@H](O)CC3)nc21 | –
42 | 600 | CCn1cnc2c(Nc3cccc(F)c3)nc(NCCN)nc21 [listing 2 of 2 here] | –
43 | 380 | CCn1cnc2c(Nc3ccc(F)cc3)nc(NCCO)nc21 | –
44 | 39 | CCn1cnc2c(Nc3cccc(Cl)c3)nc(N[C@H]3CC[C@H](N)CC3)nc21 | –
45 | 330 | CCn1cnc2c(Nc3cccc(Cl)c3)nc(NCCO)nc21 | IC50 ([3]; Homo sapiens, T-24): 17500 nM
46 | 550 | CCn1cnc2c(Nc3cccc(OC)c3)nc(NCCN)nc21 | IC50 ([3]; Homo sapiens, T-24): 9900 nM

Row | Structure (SMILES) | IC50 [1] [nM] | further results
47 | CCn1cnc2c(Nc3cccc(Cl)c3)nc(N[C@@H]3CCCC[C@@H]3N)nc21 (stereo in doubt; 12) | 110 | IC50 [4]: 335000 nM; IC50 [5]: 30000 nM; IC50 ([3]; t-24): 1350 nM; IC50 [6]: 2000 nM
48 | CCn1cnc2c(Nc3cccc(Cl)c3)nc(N[C@@H]3CCCC[C@@H]3N)nc21 (stereo in doubt) | 31 | –
49 | CCn1cnc2c(Nc3cccc(Cl)c3)nc(N[C@@H]3CCCC[C@@H]3N)nc21 (stereo in doubt; 13) | 25 | IC50 [4]: 150000 nM; IC50 [5]: 13500 nM; IC50 ([3]; t-24): 480 nM; IC50 [6]: 5100 nM
